Activity calls are given as the source filed them. No cut-off for these calls is given here.
Key:
[1] = target: Tyrosine-protein kinase Fes/Fps (Homo sapiens) (UniProt P07332); assay: Inhibition of N-terminal His6-tagged recombinant full length human Fes expressed in baculovirus infected Sf21 cells assessed as residual activity at 1 uM relative to control
U-118-MG = assay: Antiproliferative activity against human U-118-MG cells assessed as inhibition of cell growth incubated for 72 hrs by cell-titer glo assay; type: functional, cell-based
[2] = Half-life in Beagle dog at 5 mg/kg, po by LC-MS analysis; type: ADME, organism-based, Canis lupus familiaris; conditions: in vivo
CAKI-2 = assay: Antiproliferative activity against human CAKI-2 cells assessed as inhibition of cell growth incubated for 72 hrs by cell-titer glo assay; type: functional, cell-based; conditions: CAKI-2, 72 h
Outline: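 Cells seeded 10,000–30,000/cm² (adherent) or 100,000/mL (suspension) in medium with 10% fetal calf serum; after 24 h treated in duplicate with serial dilutions for 72 h. Viable cells read by CellTiter-Glo luminescence; IC50 from sigmoidal fit; at least two independent experiments.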

SF-539 = assay: Antiproliferative activity against human SF-539 cells assessed as inhibition of cell growth incubated for 72 hrs by cell-titer glo assay; type: functional, cell-based; conditions: SF-539, 72 h
Outline: (§1)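 Cells from ATCC or ECACC, kept in supplier-recommended medium with 1% penicillin-streptomycin at 37°C, 5% CO₂. Seeded at 10,000–30,000/cm² (adherent) or 100,000/mL (nonadherent) in medium with 10% fetal calf serum. Dosed after 24 h in duplicate with serial dilutions. Viable cells read by CellTiter-Glo 72 h later. IC50 from sigmoidal fit. At least two independent experiments.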

[3] = Volume of distribution at steady state in Sprague-Dawley rat at 10 mg/kg, iv by LC-MS analysis; type: ADME, organism-based; conditions: in vivo, read-out: Vdss
[4] = target: Insulin receptor-related protein (Homo sapiens) (UniProt P14616); assay: Inhibition of N-terminal 6His-tagged recombinant human IRR (944 to 1266 residues) expressed in baculovirus infected Sf21 cells assessed as residual activity at 0.1 uM relative to control
[5] = target: NUAK family SNF1-like kinase 1 (Homo sapiens) (UniProt O60285); assay: Inhibition of N-terminal 6His-tagged recombinant human ARK5 (2 to end residues) expressed in baculovirus infected Sf21 cells assessed as residual activity at 1 uM relative to control
NUAK family SNF1-like kinase 1 (Homo sapiens), sequence (O60285 whole entry): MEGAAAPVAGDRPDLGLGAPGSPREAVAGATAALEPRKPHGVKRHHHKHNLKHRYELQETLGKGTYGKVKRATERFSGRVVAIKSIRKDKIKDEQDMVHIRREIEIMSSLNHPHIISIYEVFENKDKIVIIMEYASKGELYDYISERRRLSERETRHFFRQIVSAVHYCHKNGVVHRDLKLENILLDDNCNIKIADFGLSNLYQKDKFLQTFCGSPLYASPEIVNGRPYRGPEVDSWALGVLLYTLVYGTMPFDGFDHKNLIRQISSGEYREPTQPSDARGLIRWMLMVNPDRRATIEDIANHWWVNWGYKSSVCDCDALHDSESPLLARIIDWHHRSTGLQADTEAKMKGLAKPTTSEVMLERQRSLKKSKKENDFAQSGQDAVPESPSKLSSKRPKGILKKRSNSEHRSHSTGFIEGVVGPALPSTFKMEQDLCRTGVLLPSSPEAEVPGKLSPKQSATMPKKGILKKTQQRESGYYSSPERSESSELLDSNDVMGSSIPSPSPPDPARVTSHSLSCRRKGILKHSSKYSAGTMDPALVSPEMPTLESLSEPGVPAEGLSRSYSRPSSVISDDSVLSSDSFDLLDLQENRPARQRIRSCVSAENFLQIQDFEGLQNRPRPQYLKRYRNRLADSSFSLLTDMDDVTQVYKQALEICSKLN

NCI-H1975 = assay: Antiproliferative activity against human NCI-H1975 cells assessed as inhibition of cell growth incubated for 72 hrs by cell-titer glo assay; type: functional, cell-based; conditions: NCI-H1975, 72 h; outline: as §1
[6] = target: Tyrosine-protein kinase ZAP-70 (Homo sapiens, UniProt P43403); assay: Inhibition of ZAP70 (unknown origin) in presence of [gamma-33P]ATP
Tyrosine-protein kinase ZAP-70, sequence (P43403 whole entry): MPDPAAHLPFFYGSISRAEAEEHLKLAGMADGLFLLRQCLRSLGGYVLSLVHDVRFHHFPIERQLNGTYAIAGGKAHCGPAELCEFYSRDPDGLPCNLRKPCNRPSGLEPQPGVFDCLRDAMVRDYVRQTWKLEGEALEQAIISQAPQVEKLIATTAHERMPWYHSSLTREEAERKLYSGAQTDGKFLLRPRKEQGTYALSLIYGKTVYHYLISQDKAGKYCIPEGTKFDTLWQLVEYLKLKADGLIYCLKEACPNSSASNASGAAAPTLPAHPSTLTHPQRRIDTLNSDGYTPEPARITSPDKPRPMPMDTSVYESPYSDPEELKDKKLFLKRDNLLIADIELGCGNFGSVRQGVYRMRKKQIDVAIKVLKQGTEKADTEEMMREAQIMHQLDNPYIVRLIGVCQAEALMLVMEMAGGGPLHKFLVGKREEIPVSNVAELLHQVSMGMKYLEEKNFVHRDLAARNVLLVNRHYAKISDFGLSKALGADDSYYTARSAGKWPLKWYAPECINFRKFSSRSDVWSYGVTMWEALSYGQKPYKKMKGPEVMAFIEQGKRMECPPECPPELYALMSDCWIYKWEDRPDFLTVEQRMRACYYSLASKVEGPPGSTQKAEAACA

[7] = target: G protein-coupled receptor kinase 6 (Homo sapiens) (UniProt P43250); assay: Inhibition of N-terminal 6His-tagged recombinant full-length human GRK6 expressed in baculovirus infected Sf21 cells assessed as residual activity at 1 uM relative to control
G protein-coupled receptor kinase 6 (Homo sapiens), sequence (P43250 whole entry, looked up): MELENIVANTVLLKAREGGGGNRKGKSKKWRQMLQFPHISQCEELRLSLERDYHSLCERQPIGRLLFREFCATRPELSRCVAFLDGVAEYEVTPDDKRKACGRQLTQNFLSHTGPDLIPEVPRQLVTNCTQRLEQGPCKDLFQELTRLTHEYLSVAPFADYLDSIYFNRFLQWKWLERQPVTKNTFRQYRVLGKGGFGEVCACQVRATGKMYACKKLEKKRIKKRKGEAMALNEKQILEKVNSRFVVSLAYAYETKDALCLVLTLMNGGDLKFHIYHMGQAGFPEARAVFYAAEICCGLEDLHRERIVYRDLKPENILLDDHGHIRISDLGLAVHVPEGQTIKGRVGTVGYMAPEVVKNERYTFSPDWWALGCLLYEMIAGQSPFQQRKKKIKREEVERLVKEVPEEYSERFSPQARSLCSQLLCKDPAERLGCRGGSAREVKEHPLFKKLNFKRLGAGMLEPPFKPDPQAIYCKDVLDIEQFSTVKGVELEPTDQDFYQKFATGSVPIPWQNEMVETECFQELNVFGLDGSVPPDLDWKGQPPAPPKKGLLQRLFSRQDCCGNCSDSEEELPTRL

[8] = target: Cytoplasmic tyrosine-protein kinase BMX (Homo sapiens) (UniProt P51813); assay: Inhibition of recombinant human Bmx assessed as residual activity at 1 uM relative to control
Cytoplasmic tyrosine-protein kinase BMX (Homo sapiens), sequence (P51813 whole entry): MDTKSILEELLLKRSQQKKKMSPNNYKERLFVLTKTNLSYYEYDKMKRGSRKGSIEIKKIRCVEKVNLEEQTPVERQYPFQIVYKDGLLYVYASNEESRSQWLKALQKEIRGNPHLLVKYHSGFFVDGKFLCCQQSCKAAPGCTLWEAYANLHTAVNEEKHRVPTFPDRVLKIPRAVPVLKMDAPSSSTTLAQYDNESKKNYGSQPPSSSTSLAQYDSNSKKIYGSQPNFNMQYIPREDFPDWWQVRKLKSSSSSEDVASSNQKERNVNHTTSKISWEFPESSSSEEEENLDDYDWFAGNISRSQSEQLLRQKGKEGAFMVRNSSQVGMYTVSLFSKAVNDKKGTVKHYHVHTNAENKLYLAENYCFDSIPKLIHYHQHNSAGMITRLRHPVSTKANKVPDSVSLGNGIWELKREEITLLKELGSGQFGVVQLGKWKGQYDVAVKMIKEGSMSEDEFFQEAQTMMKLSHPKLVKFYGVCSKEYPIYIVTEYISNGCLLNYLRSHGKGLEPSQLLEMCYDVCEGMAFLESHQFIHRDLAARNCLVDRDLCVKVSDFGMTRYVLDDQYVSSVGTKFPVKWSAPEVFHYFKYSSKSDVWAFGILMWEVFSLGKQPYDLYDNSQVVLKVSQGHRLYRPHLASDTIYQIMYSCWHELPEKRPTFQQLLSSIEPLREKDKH

[9] = Inhibition of PKAalpha (unknown origin) in presence of [gamma-33P]ATP; set-up: species or system Homo sapiens
NCI-H522 = assay: Antiproliferative activity against human NCI-H522 cells assessed as inhibition of cell growth incubated for 72 hrs by cell-titer glo assay; type: functional, cell-based; conditions: NCI-H522, 72 h; outline: as §1
[10] = Cmax in Beagle dog at 5 mg/kg, po by LC-MS analysis; type: ADME, organism-based, Canis lupus familiaris; conditions: in vivo
A2780 = assay: Induction of cell cycle arrest in human A2780 cells assessed as accumulation of cells in G2/M phase by measuring Histone H3 phosphorylation on Ser10 incubated for 24 hrs by Western blotting analysis; type: functional, cell-based; conditions: dose 0.02-0.2 µmol/L
Outline: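 A2780 ovarian carcinoma cells treated 24 h with a range of concentrations, with DMSO and nocodazole controls. 20 µg protein extract separated by SDS-PAGE and immunoblotted with chemiluminescent detection. Probed for total and phospho-Thr210 PLK1, phospho-Ser10 histone H3, phospho-Thr199 NPM and phospho-Tyr15 CDK1. Total NPM, tubulin and total CDK1 served as loading controls.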

Ephrin type-A receptor 2 = Ephrin type-A receptor 2 (Homo sapiens, UniProt P29317); assay: Inhibition of EphA2 (unknown origin) in presence of [gamma-33P]ATP
[11] = target: MAP kinase-activated protein kinase 2 (Homo sapiens, UniProt P49137); assay: Inhibition of MAPKAPK2 (unknown origin) in presence of [gamma-33P]ATP
MAP kinase-activated protein kinase 2, sequence (P49137 whole entry): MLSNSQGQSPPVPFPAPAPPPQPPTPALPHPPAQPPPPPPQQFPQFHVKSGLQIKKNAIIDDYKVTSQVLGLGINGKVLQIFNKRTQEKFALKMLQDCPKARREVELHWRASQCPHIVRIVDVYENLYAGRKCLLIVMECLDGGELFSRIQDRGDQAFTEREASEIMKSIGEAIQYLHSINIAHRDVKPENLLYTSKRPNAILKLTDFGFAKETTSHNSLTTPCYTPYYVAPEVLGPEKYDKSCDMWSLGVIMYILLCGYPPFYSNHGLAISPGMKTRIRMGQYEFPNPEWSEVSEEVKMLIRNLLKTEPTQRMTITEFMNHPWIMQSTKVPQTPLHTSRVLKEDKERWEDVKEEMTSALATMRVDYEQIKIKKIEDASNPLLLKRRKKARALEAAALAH

[12] = target: Dual specificity mitogen-activated protein kinase kinase 1 (Homo sapiens) (UniProt Q02750); assay: Inhibition of N-terminal GST and C-terminal His6-tagged recombinant full-length human MEK1 expressed in E. coli assessed as residual activity at 0.1 uM relative to control
[13] = target: Angiopoietin-1 receptor (Homo sapiens) (UniProt Q02763); assay: Inhibition of N-terminal His6-tagged recombinant human Tie2 (771 to end residues) expressed in baculovirus infected Sf21 cells assessed as residual activity at 1 uM relative to control
Angiopoietin-1 receptor (Homo sapiens), sequence (Q02763 whole entry): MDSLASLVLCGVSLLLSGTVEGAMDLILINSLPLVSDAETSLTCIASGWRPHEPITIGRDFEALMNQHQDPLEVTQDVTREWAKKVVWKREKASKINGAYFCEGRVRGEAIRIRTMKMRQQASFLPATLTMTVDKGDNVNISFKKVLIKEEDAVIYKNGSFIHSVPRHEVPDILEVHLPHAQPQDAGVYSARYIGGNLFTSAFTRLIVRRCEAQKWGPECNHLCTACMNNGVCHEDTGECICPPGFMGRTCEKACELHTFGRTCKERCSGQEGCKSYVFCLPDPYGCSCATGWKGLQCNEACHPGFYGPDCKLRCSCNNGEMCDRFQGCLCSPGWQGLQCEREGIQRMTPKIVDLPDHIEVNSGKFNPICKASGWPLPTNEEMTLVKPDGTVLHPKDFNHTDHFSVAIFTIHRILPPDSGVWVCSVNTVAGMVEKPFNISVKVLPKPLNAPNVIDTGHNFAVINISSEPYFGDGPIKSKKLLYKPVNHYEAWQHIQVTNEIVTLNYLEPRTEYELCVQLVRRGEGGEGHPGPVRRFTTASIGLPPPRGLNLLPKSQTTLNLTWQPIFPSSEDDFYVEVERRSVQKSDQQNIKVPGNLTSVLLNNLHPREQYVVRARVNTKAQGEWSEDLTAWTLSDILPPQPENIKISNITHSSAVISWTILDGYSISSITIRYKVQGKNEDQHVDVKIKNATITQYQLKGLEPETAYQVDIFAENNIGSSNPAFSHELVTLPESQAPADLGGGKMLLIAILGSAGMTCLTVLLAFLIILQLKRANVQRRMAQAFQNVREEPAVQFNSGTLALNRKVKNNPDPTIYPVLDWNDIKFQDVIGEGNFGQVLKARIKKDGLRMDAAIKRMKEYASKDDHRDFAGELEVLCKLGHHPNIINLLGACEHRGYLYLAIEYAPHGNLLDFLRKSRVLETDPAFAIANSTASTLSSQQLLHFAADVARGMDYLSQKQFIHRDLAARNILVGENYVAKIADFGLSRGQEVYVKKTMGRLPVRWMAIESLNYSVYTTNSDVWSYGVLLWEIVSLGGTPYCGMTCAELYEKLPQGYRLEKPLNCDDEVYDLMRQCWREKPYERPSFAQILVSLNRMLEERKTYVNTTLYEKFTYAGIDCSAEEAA

Casein kinase 2 = Casein kinase 2 (Homo sapiens, UniProt P67870+P68400+P19784+Q8NEV1); assay: Inhibition of CK2 (unknown origin) at 10 micromol/L in presence of [gamma-33P]ATP relative to control; type: protein assay; conditions: dose 10.0 µmol/L
[14] = target: Cyclin-dependent kinase 1/cyclin B1 (Homo sapiens, UniProt P06493); assay: Inhibition of CDK1/CycB (unknown origin) in presence of [gamma-33P]ATP; type: protein-complex assay
Cyclin-dependent kinase 1/cyclin B1, sequence (P06493 whole entry): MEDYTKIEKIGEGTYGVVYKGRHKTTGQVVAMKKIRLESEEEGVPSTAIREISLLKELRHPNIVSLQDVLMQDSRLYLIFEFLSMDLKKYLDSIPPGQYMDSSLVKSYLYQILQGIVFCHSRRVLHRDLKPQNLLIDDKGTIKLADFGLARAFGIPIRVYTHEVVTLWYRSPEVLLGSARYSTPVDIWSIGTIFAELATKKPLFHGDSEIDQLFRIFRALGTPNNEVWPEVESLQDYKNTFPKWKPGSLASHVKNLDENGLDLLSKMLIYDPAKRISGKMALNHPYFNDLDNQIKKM
Cyclin-dependent kinase 1/cyclin B1, sequence (P14635 whole entry, further chain): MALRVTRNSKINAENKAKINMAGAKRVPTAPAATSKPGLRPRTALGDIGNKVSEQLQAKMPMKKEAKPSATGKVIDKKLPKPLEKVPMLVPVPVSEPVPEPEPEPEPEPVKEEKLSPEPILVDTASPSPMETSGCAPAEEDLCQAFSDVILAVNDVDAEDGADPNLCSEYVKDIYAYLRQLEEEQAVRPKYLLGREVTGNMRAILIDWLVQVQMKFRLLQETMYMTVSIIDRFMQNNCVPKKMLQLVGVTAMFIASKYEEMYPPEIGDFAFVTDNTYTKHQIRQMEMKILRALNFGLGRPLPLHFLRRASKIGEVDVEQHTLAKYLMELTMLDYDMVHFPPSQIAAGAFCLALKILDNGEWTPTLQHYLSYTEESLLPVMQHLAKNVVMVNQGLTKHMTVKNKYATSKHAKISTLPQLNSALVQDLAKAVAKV

[15] = target: Testis-specific serine/threonine-protein kinase 1 (Homo sapiens) (UniProt Q9BXA7); assay: Inhibition of 6His-tagged recombinant human full length TSSK1 expressed in baculovirus infected Sf21 cells assessed as residual activity at 1 uM relative to control
U2OS = assay: Effect on cell morphology in human U2OS cells expressing GFP/alpha-tubulin fusion protein assessed as misaligned chromosomes […] at 1 uM incubated for 24 hrs by laser scanning confocal microscopy analysis; type: functional, cell-based
[16] = target: Phosphorylase b kinase gamma catalytic chain, liver/testis isoform (Homo sapiens) (UniProt P15735); assay: Inhibition of GST-tagged recombinant human PhKgamma2 (1 to 301 residues) expressed in E. coli assessed as residual activity at 1 uM relative to control
[17] = target: cAMP-dependent protein kinase (PKA) (Homo sapiens) (UniProt P22694+P17612+P22612); assay: Inhibition of recombinant human full-length PKA expressed in E.coli BL21 (DE3) pLysS cells assessed as residual activity at 0.1 uM relative to control
[18] = target: Protein kinase C beta type (Homo sapiens, UniProt P05771); assay: Inhibition of N-terminal His6-tagged recombinant human PKCbetaI (2 to end) expressed in Sf21 cells assessed as residual activity at 0.1 uM relative to control
[19] = target: Tyrosine-protein kinase Fer (Homo sapiens) (UniProt P16591); assay: Inhibition of N-terminal His6 tagged recombinant human Fer (541 to end residues) expressed in baculovirus infected Sf21 cells assessed as residual activity at 0.1 uM relative to control

## CN1CCN(c2ccc(OC(F)(F)F)c(Nc3ncc4c(n3)-c3c(c(C(N)=O)nn3CCO)CC4)c2)CC1 [ONVANSERTIB]
[1]
  Activity: 30%
U-118-MG
  IC50: 220 nM
[2]
  half-life: 4.6 h
CAKI-2
  IC50: 83 nM
SF-539
  IC50: 47 nM
[3]
  Vd: 2.8 L/kg
[4]
  Activity: 125%
[5]
  Activity: 93%
NCI-H1975
  IC50: 398 nM
[6]
  IC50: > 10000 nM
[7]
  Activity: 93%
[8]
  Activity: 85%
[9]
  IC50: > 10000 nM
NCI-H522
  IC50: 34 nM
[10]
  Cmax: 1200 nM
A2780
  Activity: Dose-Dependent Effect
Ephrin type-A receptor 2
  IC50: > 10000 nM
[11]
  IC50: > 10000 nM
[12]
  Activity: 113%
[13]
  Activity: 114%
Casein kinase 2
  inhibition: 89.7%
[14]
  IC50: > 10000 nM
[15]
  Activity: 20%
U2OS
  Activity: Active
[16]
  Activity: 88%
[17]
  Activity: 141%
[18]
  Activity: 85%
[19]
  Activity: 125%

Reference: ChEMBL document CHEMBL5678806, “NMS-P937, an orally available, specific small-molecule polo-like kinase 1 inhibitor with antitumor activity in solid and hematologic malignancies” (Mol Cancer Ther, 2012)
